Published values collected from several papers.
Protocols differ between the studies behind these lines.

SMILES | test system | setting | half-life [h]
O=C(Nc1ccc(Cl)c(Cl)c1)c1ccc(N2CCNCC2)c([N+](=O)[O-])c1 | male mouse, plasma | intravenous, 3 mg/kg | 3.6
CCc1cc(OC)c2nccc(N3CCc4c(cc(Cn5ccnc5)cc4-c4cn(C)nc4C(F)(F)F)C3=O)c2c1 | male CD-1 mouse, plasma | intravenous, 3 mg/kg | 0.9
Cc1cc(C)cc(NC(=O)c2cnn(-c3ccc(C(C)C)cc3)c2C2CCNCC2)c1 | SCID mouse, plasma | oral, 50 mg/kg, single dose | ~2
CCOc1ccc(Cc2cc([C@@H]3O[C@H](CO)[C@@H](O)[C@H](O)[C@H]3O)ccc2Cl)cc1 | male C57BL/6 mouse, plasma | oral, 1 mg/kg | 3.7
Cc1ccc2cncc(N3CCc4c(cc(Cn5ccnc5)cc4-c4cn(C)nc4C(F)(F)F)C3=O)c2c1 | male CD-1 mouse, plasma | oral, 50 mg/kg | 2
NC(=S)NN=Cc1ncccc1N | female C57BL/6 mouse, plasma | intravenous, 20 mg/kg | 1.08
COc1nc(-c2cc(C)c(N[C@@H](C)c3c(F)cc(F)cc3F)nn2)ccc1-n1cnc(C)c1 | male CD-1 mouse, plasma | intravenous, 1 mg/kg, single dose | 3.1
Nc1ccc(-c2ccncc2)cc1NC(=O)N1CCCC1 | male C57BL/6 mouse, brain | intraperitoneal, 10 mg/kg | 0.462
CC[C@H](C)[C@@H]1NC(=O)[C@@](C)(NC(=O)[C@H](CCCNC(=N)N)NC(=O)[C@H](CC(C)C)NC(=O)[C@@H](NC(=O)[C@H](CCC(N)=O)NC(=O)[C@H](CC(C)C)NC(C)=O)[C@@H](C)O)CCCC=CCCC[C@@](C)(C(=O)N[C@@H](CC(C)C)C(=O)N[C@@H](Cc2ccc3ccccc3c2)C(N)=O)NC(=O)[C@H](CCCNC(=N)N)NC(=O)[C@H](CCC(N)=O)NC1=O | male BALB/c mouse, plasma | intravenous, 10 mg/kg | 2.17
COc1ccc(C(O)COc2ccc(-c3csc(-c4ccc(OCC(O)c5ccc(OC)c(OC)c5)cc4)n3)cc2)cc1OC (centres unmarked) | C57BL/6 mouse, plasma | oral, 30 mg/kg | 4.3
CC(C)(C)c1ccc(O)c(CN(Cc2cc(C(C)(C)C)ccc2O)C2CCC(NC(N)=O)CC2)c1 (centres unmarked) | male C57BL/6 mouse, plasma | intraperitoneal, 25 mg/kg, single dose | 2.4
Cc1noc(-c2ccc(CSCCC(=O)O)cc2)c1NC(=O)O[C@H](C)c1ccccc1Cl | mouse, plasma | oral, 50 mg/kg | 0.98
CNCCN(C)c1cc(C#N)cc(CCc2cc(C)cc(N)n2)c1 | male BALB/c mouse, plasma | intravenous, 2 mg/kg | 1.1
Cc1nc(-c2cnc(NC(C)C)n(C)c2=O)ccc1Oc1ccnc(-c2cnn(C)c2)c1 | female mouse, plasma | oral, 15 mg/kg, single dose | 6.85
Cc1cc(NC(=O)c2cccc3cc(-c4cccc5[nH]nc(N)c45)ccc23)ccc1F | male CD-1 mouse, plasma | oral, 10 mg/kg | 2.15
[Cl-].c1csc([I+]c2cccs2)c1 | mouse, plasma | intraperitoneal, 6 mg/kg | 0.08

SMILES | test system | setting | half-life [h]
COc1cc2c(Nc3ccc(Cl)c(Cl)c3F)ncnc2cc1OC[C@@H]1C[C@@H]2CN(C)C[C@@H]2C1 | FVB mouse, brain | oral, 70 mg/kg, single dose | 13.3
Cn1cnc2c(F)c(Nc3ccc(Br)cc3Cl)c(C(=O)NOCCO)cc21 | nude mouse, tumour | oral, 5 mg/kg, single dose, tumour-bearing | 2.9
CN1CCC[C@H](CN2c3ccccc3Sc3ccccc32)C1.O=C(O)CCC(=O)O | mouse, plasma | oral, 64 mg/kg, single dose | 3.36
Cc1ccc(NC(=O)c2ccc(CN3CCN(C)CC3)cc2)cc1Nc1nccc(-c2cncc(-c3oncc3C)c2)n1 | male C57BL/6 mouse, plasma | oral, 100 mg/kg/day | 2.6
CCN1CCN(Cc2cc(NC(=O)c3ccc(C)c(-c4ccc5nc(NC(=O)C6CC6)cn5n4)c3)cc(C(F)(F)F)c2)CC1 | Swiss mouse, plasma | intravenous, 1 mg/kg | 3.7
CC=Cc1ccc(O)c(OC)c1 | mouse, lung | intranasal, 100 mg/kg | 0.521
CNC(=O)[C@H](Cc1c[nH]cn1)NC(=O)CN(CCCc1ccccc1)CC(=O)OC | male C57BL/6 mouse, plasma | intraperitoneal, 30 mg/kg | 0.117
O=C(Nc1ccc(C(F)(F)F)cc1F)N1CCC(Cc2cccc(Oc3ccc(C(F)(F)F)cn3)c2)CC1 | male Swiss mouse, blood | oral, 1 mg/kg | 6
CCc1cc(C(=O)NC)c2nccc(N3CCc4c(cc(Cn5ccnc5)cc4-c4cn(C)nc4C(F)(F)F)C3=O)c2c1 | male CD-1 mouse, plasma | oral, 150 mg/kg | 1.6
CCc1ccc(Cc2cc([C@@H]3O[C@H](CO)[C@@H](O)[C@H](O)[C@H]3O)cc3c2CCC3)cc1 | male C57BL/6 mouse, plasma | oral, 3 mg/kg | 3.1
CNC(=O)c1cc(OC)cc2c(N3CCc4c(cc(Cn5ccnc5)cc4-c4cn(C)nc4C(F)(F)F)C3=O)ccnc12 | male CD-1 mouse, plasma | oral, 50 mg/kg | 1.1
COC(=O)C1=C(C)OC(C)=C(C(C)=O)C1c1ccc(Cl)c(C(F)(F)F)c1 (centres unmarked) | C57BL/6 mouse, plasma | intravenous, 10 mg/kg | 0.25
COc1ccc(NC(=O)N2CCCCN3[C@H](CN(C)S(C)(=O)=O)[C@H](c4ccc(C#Cc5ccccc5)cc4)[C@@H]3C2)cc1 | mouse, plasma | intravenous | 5
NCC1CCN(c2nc(-c3ccncc3)nc3sc4c(c23)CCCC4)CC1 | female CD-1 mouse, plasma | oral, 20 mg/kg | 7.8
COc1ccc2nccc(N3CCc4c(cc(Cn5ccnc5)cc4-c4cn(C)nc4C(F)(F)F)C3=O)c2c1 | male CD-1 mouse, plasma | oral, 50 mg/kg | 0.8
O=C(Nc1nc(-c2ccc(O)c(O)c2)c(-c2ccccc2)s1)c1ccc(O)c(O)c1 | female nude mouse, plasma | oral, 800 mg/kg | 10
